In ChEMBL document CHEMBL3853270, “Influence of Birch Bark Triterpenes on Keratinocytes and Fibroblasts from Diabetic and Nondiabetic Donors” (2016):
Activity calls are given as the source filed them. No cut-off for these calls is given here.

How the values were obtained:
Keratinocyte [1] = assay: Effect on pro-inflammatory related gene expression in diabetic adult human primary keratinocytes assessed as IL1R1 mRNA levels at 9.81 uM after 6 hrs by qPCR analysis; format: functional
Keratinocyte [2] = assay: Effect on cellular connection related gene expression in non-diabetic young human primary keratinocytes assessed as GJB2 mRNA levels at 1.96 uM after 6 hrs by qPCR analysis; format: functional
Fibroblast [3] = assay: Effect on chemokines related gene expression in non-diabetic young human primary fibroblasts assessed as IL8 mRNA levels at 9.81 uM after 6 hrs by qPCR analysis; format: functional
Outline: (§1)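 Primary human dermal fibroblasts (young or adult nondiabetic, adult diabetic donor) were treated for 6 h against a 0.1% DMSO solvent control. RNA from 320 000 cells per sample was measured by Fluidigm Biomark high-throughput qPCR. Values are fold change relative to solvent control, from four independent experiments, with SD. One-way ANOVA with Bonferroni post-test was applied.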

Keratinocyte [4] = assay: Effect on cellular connection related gene expression in non-diabetic young human primary keratinocytes assessed as GJB2 mRNA levels at 9.81 uM after 6 hrs by qPCR analysis; format: functional
Keratinocyte [5] = assay: Effect on MMP1 mRNA expression levels in diabetic adult human primary keratinocytes at 9.81 uM after 6 hrs by qPCR analysis; format: functional
Outline: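 Primary keratinocytes from nondiabetic young and adult and diabetic adult donors; 400 000 cells per sample, 6 h exposure at 1.96 or 9.81 μM. RNA extracted and read on a high-throughput qPCR chip. Results are fold change versus 0.1% DMSO solvent control from 5−7 independent experiments over two donors per group, SD, one-way ANOVA with Bonferroni post-test.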

Keratinocyte [6] = assay: Effect on growth factor related gene expression in non-diabetic young human primary keratinocytes assessed as GDF15 mRNA levels at 1.96 uM after 6 hrs by qPCR analysis; format: functional
Outline: (§2)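 Primary human keratinocytes (nondiabetic young or adult, diabetic adult donors) were exposed to compound for 6 h, with 0.1% DMSO as solvent control. Total RNA came from 400 000 cells per sample and was assayed on a Fluidigm Biomark high-throughput qPCR chip. Results are fold change vs solvent control, from 2−4 independent experiments on two donors per group, with SD. Groups were compared by one-way ANOVA with Bonferroni post-test.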

Fibroblast [7] = assay: Effect on growth factor related gene expression in non-diabetic young human primary fibroblasts assessed as VEGFA mRNA levels at 1.96 uM after 6 hrs by qPCR analysis; format: functional; outline: as §1
[8] = Effect on wound healing activity in diabetic adult human primary keratinocytes assessed as upregulation of soluble E-selectin protein levels at 1.96 uM after 24 hrs by bead-based suspension array analysis; format: functional; conditions: Keratinocyte
[9] = biological target: Transforming protein RhoA (Homo sapiens) (UniProt P61586); assay: Activation of RhoA in human diabetic primary keratinocytes at 10 nM after 3 hrs by immunoblot method
Outline: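 Keratinocytes from a diabetic adult donor; incubation 3 h for RhoA, 20 min for Cdc42 and Rac1. Lysates made in glycerol/Tris pH 7.4/NaCl/NP-40/MgCl2/PMSF buffer, spun at 4 °C. Active GTP-bound form pulled down on glutathione-sepharose with GST-Rhotekin (RhoA) or GST-PAK (Cdc42, Rac1) for 1 h at 4 °C. Total and pulled-down protein read by immunoblot with ECL; n = 3.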

Fibroblast [10] = assay: Effect on adhesion molecules related gene expression in diabetic adult human primary fibroblasts assessed as VCAM1 mRNA levels at 1.96 uM after 6 hrs by qPCR analysis; format: functional
Outline: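 Dermal fibroblasts from nondiabetic adult and diabetic adult donors, exposed for 6 h at 1.96 or 9.81 μM. ICAM-1 and VCAM-1 mRNA measured by standard qRT-PCR, n = 3. Fold change versus 0.1% DMSO control, SD, one-way ANOVA with Bonferroni post-test.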

Fibroblast [11] = assay: Effect on chemokines related gene expression in non-diabetic adult human primary fibroblasts assessed as WDR26 mRNA levels at 1.96 uM after 6 hrs by qPCR analysis; format: functional
[12] = Upregulation of wound healing activity related GM-CSF protein levels in non-diabetic adult human primary keratinocytes at 1.96 uM after 24 hrs by bead-based suspension array analysis; format: functional; conditions: Keratinocyte
Keratinocyte [13] = assay: Effect on pro-inflammatory related gene expression in non-diabetic young human primary keratinocytes assessed as IL6 mRNA levels at 1.96 uM after 6 hrs by qPCR analysis; format: functional
Fibroblast [14] = assay: Effect on growth factors related gene expression in diabetic adult human primary fibroblasts assessed as FGF2 mRNA levels at 9.81 uM after 6 hrs by qPCR analysis; format: functional; outline: as §1
Keratinocyte [15] = assay: Effect on pro-inflammatory related gene expression in non-diabetic young human primary keratinocytes assessed as IL1B mRNA levels at 9.81 uM after 6 hrs by qPCR analysis; format: functional
Keratinocyte [16] = assay: Effect on cellular connection related gene expression in non-diabetic adult human primary keratinocytes assessed as GJB2 mRNA levels at 1.96 uM after 6 hrs by qPCR analysis; format: functional
Keratinocyte [17] = assay: Effect on pro-inflammatory related gene expression in non-diabetic adult human primary keratinocytes assessed as TNF mRNA levels at 9.81 uM after 6 hrs by qPCR analysis; format: functional
Keratinocyte [18] = assay: Effect on growth factor related gene expression in diabetic adult human primary keratinocytes assessed as VEGFA mRNA levels at 9.81 uM after 6 hrs by qPCR analysis; format: functional; outline: as §2
[19] = Effect on wound healing activity in diabetic adult human primary fibroblasts assessed as upregulation of soluble ICAM1 protein levels at 1.96 uM after 24 hrs by bead-based suspension array analysis; format: functional; conditions: Fibroblast
[20] = Effect on wound healing activity in non-diabetic adult human primary fibroblasts assessed as upregulation of soluble TNFR1 protein levels at 1.96 uM after 24 hrs by bead-based suspension array analysis; format: functional; conditions: Fibroblast
Keratinocyte [21] = assay: Effect on chemokines related gene expression in non-diabetic adult human primary keratinocytes assessed as CXCL10 mRNA levels at 1.96 uM after 6 hrs by qPCR analysis; format: functional
Keratinocyte [22] = assay: Effect on growth factor related gene expression in non-diabetic young human primary keratinocytes assessed as PDGFB mRNA levels at 9.81 uM after 6 hrs by qPCR analysis; format: functional; outline: as §2
Fibroblast [23] = assay: Effect on transcription factor related gene expression in non-diabetic adult human primary fibroblasts assessed as JUN mRNA levels at 1.96 uM after 6 hrs by qPCR analysis; format: functional
[24] = Effect on wound healing activity in diabetic adult human primary keratinocytes assessed as upregulation of MIP1alpha protein levels at 1.96 uM after 24 hrs by bead-based suspension array analysis; format: functional; conditions: Keratinocyte
Keratinocyte [25] = assay: Effect on wound healing activity in non-diabetic adult human primary keratinocytes assessed as increase in soluble gp130 part of IL6 receptor protein levels at 1.96 uM after 24 hrs by bead-based suspension array analysis; format: functional
Fibroblast [26] = assay: Effect on antiinflammatory related gene expression in non-diabetic adult human primary fibroblasts assessed as NFKBIA mRNA levels at 9.81 uM after 6 hrs by qPCR analysis; format: functional
Outline: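 Primary dermal fibroblasts from one nondiabetic young, one nondiabetic adult and one diabetic adult donor; 320 000 cells per sample, 6 h at 1.96 or 9.81 μM. RNA measured on a high-throughput qPCR chip. Fold change versus 0.1% DMSO control, four independent experiments, SD, one-way ANOVA with Bonferroni post-test.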

Keratinocyte [27] = assay: Effect on pro-inflammatory related gene expression in diabetic adult human primary keratinocytes assessed as IL6 mRNA levels at 9.81 uM after 6 hrs by qPCR analysis; format: functional

Chain of Transforming protein RhoA (Homo sapiens) (P61586 whole entry): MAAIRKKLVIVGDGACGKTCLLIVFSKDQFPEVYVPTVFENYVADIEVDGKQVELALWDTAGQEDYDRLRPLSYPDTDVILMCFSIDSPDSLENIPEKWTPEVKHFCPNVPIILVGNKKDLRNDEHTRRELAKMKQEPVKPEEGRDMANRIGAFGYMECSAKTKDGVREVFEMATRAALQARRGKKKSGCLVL

With `C=C(C)[C@@H]1CC[C@]2(CO)CC[C@]3(C)[C@H](CC[C@@H]4[C@@]5(C)CC[C@H](O)C(C)(C)[C@@H]5CC[C@]43C)[C@@H]12` [BETULIN] the “fold change (FC)” value (Keratinocyte [1]) was 0.9, the “fold change (FC)” value (Keratinocyte [2]) was 0.8 and the “fold change (FC)” value (Fibroblast [3]) was 32. For the same compound, the “fold change (FC)” value (Keratinocyte [4]) was 0.8, the “fold change (FC)” value (Keratinocyte [5]) was 1.8 and the “fold change (FC)” value (Keratinocyte [6]) was 1. The “fold change (FC)” value (Fibroblast [7]) was 1.7, the Activity [8] was “Active” and the Activity [9] was “Active”. For the same compound, the “fold change (FC)” value (Fibroblast [10]) was 3.3, the “fold change (FC)” value (Fibroblast [11]) was 0.9 and the Activity [12] was “Active”. The “fold change (FC)” value (Keratinocyte [13]) was 3.6, the “fold change (FC)” value (Fibroblast [14]) was 1.6 and the “fold change (FC)” value (Keratinocyte [15]) was 0.9. For the same compound, the “fold change (FC)” value (Keratinocyte [16]) was 0.7, the “fold change (FC)” value (Keratinocyte [17]) was 6.1 and the “fold change (FC)” value (Keratinocyte [18]) was 2.2. For the same compound, the Activity [19] was “Active”, the Activity [20] was “Active” and the “fold change (FC)” value (Keratinocyte [21]) was 2.9. The “fold change (FC)” value (Keratinocyte [22]) was 1.1, the “fold change (FC)” value (Fibroblast [23]) was 1.9 and the Activity [24] was “Active”. The Activity (Keratinocyte [25]) was “Active”, the “fold change (FC)” value (Fibroblast [26]) was 11 and the “fold change (FC)” value (Keratinocyte [27]) was 26.
